{
  "source": "the M2OR odorant receptor database",
  "settings_in_all_cases": "stereoisomer not certain",
  "key": {"Or1m1 (Mus musculus)": {"target": "T1, Or1m1 (Mus musculus) (UniProt Q8VFM9)", "T1 sequence (whole entry)": "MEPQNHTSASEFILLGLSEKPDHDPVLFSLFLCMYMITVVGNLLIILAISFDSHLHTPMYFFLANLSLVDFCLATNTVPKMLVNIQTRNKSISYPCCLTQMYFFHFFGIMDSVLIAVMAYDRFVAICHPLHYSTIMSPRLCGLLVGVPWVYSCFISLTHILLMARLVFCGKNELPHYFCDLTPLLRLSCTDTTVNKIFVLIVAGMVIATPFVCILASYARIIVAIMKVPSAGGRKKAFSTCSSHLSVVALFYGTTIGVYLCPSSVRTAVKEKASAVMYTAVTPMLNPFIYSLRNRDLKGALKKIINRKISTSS", "outline": "(§1)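 Transient luciferase assays in mammalian cell lines were common, though methods varied by source. The values come from published papers and their supplementary material, with extra details from the original authors when needed. Responsive refers to a measured signal the original authors judged statistically different from baseline, and non-responsive (inactive) to the remainder.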"}, "Or5ar1 (Mus musculus)": {"target": "T2, Or5ar1 (Mus musculus) (UniProt Q8VGS3)", "T2 sequence (whole entry)": "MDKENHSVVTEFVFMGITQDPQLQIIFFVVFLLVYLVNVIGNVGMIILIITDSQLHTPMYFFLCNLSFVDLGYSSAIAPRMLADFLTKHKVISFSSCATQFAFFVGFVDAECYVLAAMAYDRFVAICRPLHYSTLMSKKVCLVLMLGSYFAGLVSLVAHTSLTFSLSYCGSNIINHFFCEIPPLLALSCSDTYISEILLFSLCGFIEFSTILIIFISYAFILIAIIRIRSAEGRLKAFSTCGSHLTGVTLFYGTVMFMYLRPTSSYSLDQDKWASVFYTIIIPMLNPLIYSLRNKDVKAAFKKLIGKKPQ", "outline": "as §1"}, "Or2c1 (Mus musculus)": {"target": "T3, Or2c1 (Mus musculus) (UniProt P23275)", "T3 sequence (whole entry)": "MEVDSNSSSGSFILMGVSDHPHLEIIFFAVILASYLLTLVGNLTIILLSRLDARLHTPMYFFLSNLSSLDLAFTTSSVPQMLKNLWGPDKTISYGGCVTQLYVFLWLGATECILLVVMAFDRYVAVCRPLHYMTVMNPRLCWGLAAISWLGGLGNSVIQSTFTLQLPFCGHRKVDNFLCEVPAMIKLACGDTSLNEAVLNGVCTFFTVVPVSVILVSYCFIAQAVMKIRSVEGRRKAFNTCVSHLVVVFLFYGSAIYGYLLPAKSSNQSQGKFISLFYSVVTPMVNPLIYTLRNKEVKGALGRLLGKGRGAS", "outline": "as §1"}, "Or5p80 (Mus musculus)": {"target": "T4, Or5p80 (Mus musculus) (UniProt Q8VG42)", "T4 sequence (whole entry)": "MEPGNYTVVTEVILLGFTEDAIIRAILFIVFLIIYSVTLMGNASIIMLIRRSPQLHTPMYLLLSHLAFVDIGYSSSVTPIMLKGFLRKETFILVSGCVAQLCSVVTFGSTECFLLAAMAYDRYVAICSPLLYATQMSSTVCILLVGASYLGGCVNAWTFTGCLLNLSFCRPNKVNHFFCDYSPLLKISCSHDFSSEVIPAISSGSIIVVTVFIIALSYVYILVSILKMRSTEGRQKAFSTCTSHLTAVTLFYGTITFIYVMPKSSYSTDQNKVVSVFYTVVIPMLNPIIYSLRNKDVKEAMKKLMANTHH", "outline": "as §1"}, "Or7a40 (Mus musculus)": {"target": "T5, Or7a40 (Mus musculus) (UniProt Q9JHB2)", "T5 sequence (whole entry)": "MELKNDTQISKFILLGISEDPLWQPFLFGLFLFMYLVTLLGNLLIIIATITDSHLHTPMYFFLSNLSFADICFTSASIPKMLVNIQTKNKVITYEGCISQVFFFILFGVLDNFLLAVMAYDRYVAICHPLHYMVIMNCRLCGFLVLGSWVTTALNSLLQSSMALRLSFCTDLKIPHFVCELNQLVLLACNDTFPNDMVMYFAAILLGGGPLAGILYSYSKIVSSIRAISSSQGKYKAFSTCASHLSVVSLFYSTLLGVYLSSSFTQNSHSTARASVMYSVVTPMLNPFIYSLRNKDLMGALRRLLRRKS", "outline": "as §1"}, "Or8b3 (Mus musculus)": {"target": "Or8b3 (Mus musculus) (UniProt Q60886)", "sequence (Q60886 whole entry)": "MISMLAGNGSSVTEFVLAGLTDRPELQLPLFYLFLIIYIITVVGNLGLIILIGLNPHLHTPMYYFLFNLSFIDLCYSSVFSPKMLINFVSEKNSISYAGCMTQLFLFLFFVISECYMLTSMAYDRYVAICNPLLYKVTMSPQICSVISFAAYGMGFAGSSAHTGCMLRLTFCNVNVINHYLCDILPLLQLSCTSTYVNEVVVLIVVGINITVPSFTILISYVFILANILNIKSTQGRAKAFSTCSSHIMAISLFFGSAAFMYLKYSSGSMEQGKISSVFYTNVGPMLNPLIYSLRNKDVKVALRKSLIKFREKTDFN", "outline": "as §1"}, "Or5k16 (Mus musculus)": {"target": "T6, Or5k16 (Mus musculus) (UniProt Q7TS48)", "T6 sequence (whole entry)": "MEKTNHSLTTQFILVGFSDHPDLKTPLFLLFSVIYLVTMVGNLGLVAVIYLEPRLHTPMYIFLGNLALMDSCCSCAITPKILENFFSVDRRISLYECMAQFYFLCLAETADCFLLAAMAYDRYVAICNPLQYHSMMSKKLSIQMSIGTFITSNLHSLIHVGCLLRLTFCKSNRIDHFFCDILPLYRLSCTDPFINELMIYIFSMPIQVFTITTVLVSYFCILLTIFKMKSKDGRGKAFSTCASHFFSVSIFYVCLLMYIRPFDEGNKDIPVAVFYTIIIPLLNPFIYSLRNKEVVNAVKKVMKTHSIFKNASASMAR", "outline": "as §1"}, "Or5an6 (Mus musculus)": {"target": "T7, Or5an6 (Mus musculus) (UniProt Q8VFV4)", "T7 sequence (whole entry)": "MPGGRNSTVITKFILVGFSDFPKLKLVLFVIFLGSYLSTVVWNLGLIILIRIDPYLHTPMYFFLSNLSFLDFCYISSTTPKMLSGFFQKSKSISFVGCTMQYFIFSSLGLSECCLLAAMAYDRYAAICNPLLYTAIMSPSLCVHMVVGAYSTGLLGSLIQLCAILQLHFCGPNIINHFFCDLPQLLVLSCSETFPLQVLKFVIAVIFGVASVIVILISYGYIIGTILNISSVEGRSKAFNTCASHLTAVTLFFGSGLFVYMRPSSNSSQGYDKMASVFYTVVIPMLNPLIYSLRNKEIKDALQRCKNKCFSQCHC", "outline": "as §1"}},
  "data": [
    {"smiles": "CCSCC", "values": [
      {"measurement": "odorant receptor agonist call", "setting": "Or1m1 (Mus musculus)", "value": "inactive"},
      {"measurement": "odorant receptor agonist call", "setting": "Or5ar1 (Mus musculus)", "value": "inactive"}
    ]},
    {"smiles": "CCCCCCCCOC=O", "values": [
      {"measurement": "odorant receptor agonist call", "setting": "Or1m1 (Mus musculus)", "value": "inactive"},
      {"measurement": "odorant receptor agonist call", "setting": "Or5ar1 (Mus musculus)", "value": "inactive"}
    ]},
    {"smiles": "C=C(C)C1CC=C(C)CC1", "note": "(stereo not drawn)", "values": [
      {"measurement": "odorant receptor agonist call", "setting": "Or1m1 (Mus musculus)", "value": "inactive"},
      {"measurement": "odorant receptor agonist call", "setting": "Or5ar1 (Mus musculus)", "value": "inactive"}
    ]},
    {"smiles": "CC(=O)C=CC1=C(C)CCCC1(C)C", "values": [
      {"measurement": "odorant receptor agonist call", "setting": "Or1m1 (Mus musculus)", "value": "inactive"},
      {"measurement": "odorant receptor agonist call", "setting": "Or5ar1 (Mus musculus)", "value": "inactive"}
    ]},
    {"smiles": "c1ccc2ncccc2c1", "values": [
      {"measurement": "odorant receptor agonist call", "setting": "Or1m1 (Mus musculus)", "value": "inactive"},
      {"measurement": "odorant receptor agonist call", "setting": "Or5ar1 (Mus musculus)", "value": "inactive"}
    ]},
    {"smiles": "CC1CCC(C(C)C)C(=O)C1", "note": "(stereo not drawn)", "values": [
      {"measurement": "odorant receptor agonist call", "setting": "Or1m1 (Mus musculus)", "value": "inactive"},
      {"measurement": "odorant receptor agonist call", "setting": "Or5ar1 (Mus musculus)", "value": "inactive"}
    ]},
    {"smiles": "CCSSCC", "values": [
      {"measurement": "odorant receptor agonist call", "setting": "Or1m1 (Mus musculus)", "value": "inactive"},
      {"measurement": "odorant receptor agonist call", "setting": "Or5ar1 (Mus musculus)", "value": "inactive"}
    ]},
    {"smiles": "CCc1ccc(O)cc1", "values": [
      {"measurement": "odorant receptor agonist call", "setting": "Or1m1 (Mus musculus)", "value": "inactive"},
      {"measurement": "odorant receptor agonist call", "setting": "Or5ar1 (Mus musculus)", "value": "inactive"}
    ]},
    {"smiles": "O=c1ccc2ccccc2o1", "values": [
      {"measurement": "odorant receptor agonist call", "setting": "Or2c1 (Mus musculus)", "value": "inactive"},
      {"measurement": "odorant receptor agonist call", "setting": "Or5ar1 (Mus musculus)", "value": "inactive"},
      {"measurement": "odorant receptor agonist call", "setting": "Or5p80 (Mus musculus)", "value": "active"},
      {"measurement": "odorant receptor agonist call", "setting": "Or7a40 (Mus musculus)", "value": "inactive"},
      {"measurement": "odorant receptor agonist call", "setting": "Or8b3 (Mus musculus)", "value": "active"}
    ]},
    {"smiles": "COc1nccnc1CC(C)C", "values": [
      {"measurement": "odorant receptor agonist call", "setting": "Or5k16 (Mus musculus)", "value": "inactive"}
    ]},
    {"smiles": "CCC(C(=O)O)c1ccccc1", "note": "(stereo not drawn)", "values": [
      {"measurement": "odorant receptor agonist call", "setting": "Or2c1 (Mus musculus)", "value": "inactive"},
      {"measurement": "odorant receptor agonist call", "setting": "Or5ar1 (Mus musculus)", "value": "inactive"},
      {"measurement": "odorant receptor agonist call", "setting": "Or5p80 (Mus musculus)", "value": "inactive"},
      {"measurement": "odorant receptor agonist call", "setting": "Or7a40 (Mus musculus)", "value": "inactive"}
    ]},
    {"smiles": "CCc1nccnc1C", "values": [
      {"measurement": "odorant receptor agonist call", "setting": "Or5k16 (Mus musculus)", "value": "inactive"}
    ]},
    {"smiles": "CCCCCCCCCCCCCC(C)=O", "values": [
      {"measurement": "odorant receptor agonist call", "setting": "Or5an6 (Mus musculus)", "value": "active"}
    ]},
    {"smiles": "O=C1CCCCCC=CCCCCCCCCO1", "values": [
      {"measurement": "odorant receptor agonist call", "setting": "Or5an6 (Mus musculus)", "value": "active"}
    ]},
    {"smiles": "C=Cc1cnccn1", "values": [
      {"measurement": "odorant receptor agonist call", "setting": "Or5k16 (Mus musculus)", "value": "inactive"}
    ]},
    {"smiles": "Cc1cncc(C)n1", "values": [
      {"measurement": "odorant receptor agonist call", "setting": "Or5k16 (Mus musculus)", "value": "inactive"}
    ]},
    {"smiles": "CC1CCCCCCCCCCCC(=O)C1", "note": "(stereo not drawn)", "values": [
      {"measurement": "odorant receptor agonist call", "setting": "Or5an6 (Mus musculus)", "value": "active"}
    ]},
    {"smiles": "CCc1cnc(C)c(C)n1", "values": [
      {"measurement": "odorant receptor agonist call", "setting": "Or5k16 (Mus musculus)", "value": "active"}
    ]}
  ]
}
